Measurements from different studies.
Lines come from different studies, so protocols differ.
PKM: Pyruvate kinase PKM (PKM, Homo sapiens, UniProt P14618)
CDK2: Cyclin-dependent kinase 2 (CDK2, Homo sapiens, UniProt P24941)
STAT3: Signal transducer and activator of transcription 3 (STAT3, Homo sapiens, UniProt P40763)
SIRT6: NAD-dependent protein deacylase sirtuin-6 (SIRT6, Homo sapiens, UniProt Q8N6T7)
HTR6: 5-hydroxytryptamine receptor 6 (HTR6, Homo sapiens, UniProt P50406)
HTR7: 5-hydroxytryptamine receptor 7 (HTR7, Homo sapiens, UniProt P34969)
OR5K1 A2T/T15M/Y193C: OR5K1 (Homo sapiens, UniProt Q8NHB7, A2T/T15M/Y193C)

Cc1ccc(NS(=O)(=O)c2cc3c(cc2/C=C/c2ccccc2)NC(=O)CO3)cc1C  AC50 (PKM; enzyme activity, activator): > 20 µM
CC(=O)N=S(=O)(O)c1ccc(N/C=C2\C(=O)Nc3ccc4ncsc4c32)cc1  Kd (CDK2; binding): 0.526 µM
Cc1cc(C)c(S(=O)(=O)N(C)CC(=O)N(Cc2ccc3ccccc3c2)c2ccc(C(=O)O)c(O)c2)c(C)c1  Ki (STAT3; ligand displacement, FP): 27.7 µM
CC(=O)N[C@H](C(=O)N[C@@H](CC(N)=O)C(=O)N[C@@H](CCCCN)C(=O)N1CCC[C@H]1C(=O)N[C@@H](CC(C)C)C(=O)N1CCC[C@H]1C(=O)N1CCC[C@H]1C(=O)N[C@@H](CC(C)C)C(=O)N1CCC[C@H]1C(=O)N[C@H](C(=O)N[C@@H](C)C(N)=O)C(C)C)C(C)C  Kd (Tyrosine-protein kinase Fyn, SH3 (FYN, Homo sapiens, UniProt P06241); binding, ITC; pH 7): 23.9 µM
Cc1ccc(NS(=O)(=O)c2cc3c(cc2N[C@H](C)CO)NC(=O)CC3)cc1C  AC50 (PKM; enzyme activity, activator): 0.88 µM
CC[C@H](NC(=O)[C@H](CS(=O)(=O)CC1CC1)N[C@@H](c1ccc(F)cc1)C(F)(F)F)C(=O)C(=O)NC1CC1  Ki (Cathepsin B (CTSB, Homo sapiens, UniProt P07858); enzyme activity, inhibitor, fluorescence; with preincubation): 0.00033 µM
Cc1ccc(NS(=O)(=O)c2cc3c(cc2N2CCC(N(C)C)C2)NC(=O)CC3)cc1C (stereo not drawn)  AC50 (PKM; enzyme activity, activator): > 20 µM
CC(=O)Nc1ccc(C(=O)NOCc2ccccc2)cc1  IC50 (SIRT6; enzyme activity, inhibitor, fluorescence): 218 µM
CC1=C(/C=C/C2=CCC[C@]3(C)[C@@H]([C@H](C)CCCC(C)(C)O)CC[C@@H]23)C[C@@H](O)CC1  EC50 (Oxysterols receptor LXR-beta (NR1H2, Homo sapiens, UniProt P55055); coactivator recruitment, agonist, TR-FRET): 0.01 to 0.1 µM
Cc1nc2cc(OCCCCN3CCN(c4cccc(Cl)c4Cl)CC3)ccc2s1  Ki (HTR6; cell-free assay, radioligand): 0.72 µM
Cc1ccccc1Sc1ccc(CONC(=O)c2ccc(C(N)=O)cc2)cc1C(F)(F)F  IC50 (SIRT6; enzyme activity, inhibitor, fluorescence): 1.77 µM
Cc1cc(NS(=O)(=O)c2ccc3c(c2)CCC(=O)N3)ccc1Cl  AC50 (PKM; enzyme activity, activator): 0.56 µM
Cc1ccc2cccc(N3CCN(CCCCOc4ccc5sc(C(C)C)nc5c4)CC3)c2n1  Ki (HTR6; cell-free assay, radioligand): 2.2 µM
CC(C)[C@@H](CC[C@@H](C)[C@H]1CC[C@H]2[C@@H]3[C@H](O)C[C@H]4C[C@@H](NCCCNCCCCNCCCN)CC[C@]4(C)[C@H]3CC[C@]12C)OS(=O)(=O)O  Ki (Receptor-type tyrosine-protein phosphatase C (PTPRC, Homo sapiens, UniProt P08575); enzyme activity, inhibitor): 18 µM
CN(C)CCSc1nc2ccccc2cc1-c1ccccc1  Ki (HTR7; ligand displacement, radioligand; cell membranes): 0.393 µM
Cc1cnc(C)c(C)n1  EC50 (OR5K1 (Homo sapiens, UniProt Q8NHB7, F62L); cAMP, agonist): 376 µM
Nc1nc2c(ncn2[C@@H]2O[C@H](COP(=O)(O)OP(=O)(O)O)[C@@H](OP(=O)(O)OP(=O)(O)O)[C@H]2O)c(=O)[nH]1  Kd (Xanthine-guanine phosphoribosyltransferase (Escherichia coli, UniProt P0A9M5); binding, ITC): 3.2 µM
CN1C[C@H](CNC(=O)OCc2ccccc2)C[C@@H]2c3cccc4c3c(cn4C)C[C@H]21  Ki (HTR7; ligand displacement, radioligand; cell membranes): 0.016 µM
O=C1CCc2cc(S(=O)(=O)Nc3ccc4ncccc4c3)ccc2N1  AC50 (PKM; enzyme activity, activator): > 20 µM
COc1cnccn1  EC50 (OR5K1 (Homo sapiens, UniProt Q8NHB7); cAMP, agonist): > 1500 µM
Cc1ccc(NS(=O)(=O)c2cc3c(cc2N[C@@H](C)CO)CCC(=O)N3)cc1Cl  AC50 (PKM; enzyme activity, activator): 6.1 µM
NC(=O)c1ccc(C(=O)NOCc2ccc(-c3ccccc3)cc2)cc1  IC50 (SIRT6; enzyme activity, inhibitor, fluorescence): 2.56 µM
O=C(Nc1cc(C2CCCCC2)[nH]n1)c1ccc(Br)cc1  Kd (CDK2; binding): > 100 µM
COc1ccc(Sc2ccc(CONC(=O)c3ccc(C(N)=O)cc3)cc2C(F)(F)F)cc1  IC50 (SIRT6; enzyme activity, inhibitor, fluorescence): 1.48 µM
Cc1cc(C)c(S(=O)(=O)N(C)CC(=O)N(Cc2cc(C(C)(C)C)cc(C(C)(C)C)c2)c2ccc(C(=O)O)c(O)c2)c(C)c1  Ki (STAT3; ligand displacement, FP): 19.7 µM
Cc1cnc(-c2ccc(-c3ccc(NC(=O)Nc4c(F)cc(F)cc4F)cc3F)c3c2C(=O)NC3)[nH]1  Kd (Mitogen-activated protein kinase kinase kinase kinase 1 (MAP4K1, Homo sapiens, UniProt Q92918); binding, competition with immobilised ligand): 0.0072 µM
Cc1nc2n(c(=O)c1CCN1CCC(c3noc4cc(F)ccc34)CC1)CCCC2O (stereo not drawn)  Ki (HTR7; ligand displacement, radioligand; cell membranes): 0.01 µM
O=C1CCc2cc(S(=O)(=O)Nc3ccc4c(c3)OCCO4)ccc2N1  AC50 (PKM; enzyme activity, activator): 11.1 µM
c1cncc(-c2cccc(Nc3nccc(NC4CCCCC4)n3)c2)c1  Kd (Serine/threonine-protein kinase D3 (PRKD3, Homo sapiens, UniProt O94806); binding, competition with immobilised ligand): 1.7 µM
NC(=O)c1ccc(C(=O)NOCc2cccc(Br)c2)cc1  IC50 (SIRT6; enzyme activity, inhibitor, fluorescence): 5.24 µM
Cc1cc(NS(=O)(=O)c2cc3c(cc2F)NC(=O)CC3)ccc1Cl  AC50 (PKM; enzyme activity, activator): 0.6 µM
Cc1ccc(Sc2ccc(CONC(=O)c3ccc(C(N)=O)cc3)cc2C(F)(F)F)cc1  IC50 (SIRT6; enzyme activity, inhibitor, fluorescence): 1.5 µM
CCc1ncc(C)nc1CC  EC50 (OR5K1 A2T/T15M/Y193C; cAMP, agonist): 102 µM
O=C(NOCc1ccc(C(F)(F)F)cc1)c1ccc(CO)cc1  IC50 (SIRT6; enzyme activity, inhibitor, fluorescence): 6.68 µM
COc1cccc(OC)c1NS(=O)(=O)c1ccc(N/C=C2\C(=O)Nc3ccc4ncsc4c32)cc1  Kd (CDK2; binding): 0.179 µM
CCc1nccnc1CC  EC50 (OR5K1 A2T/T15M/Y193C; cAMP, agonist): 499 µM
CN1CCN(C2=Nc3ccccc3Oc3ccc(Cl)cc32)CC1  Ki (HTR7; ligand displacement, radioligand; cell membranes): 0.258 µM
NC(=O)c1ccc(C(=O)NOCc2ccc3nccnc3c2)cc1  IC50 (SIRT6; enzyme activity, inhibitor, fluorescence): 65 µM
CCc1nccnc1OC  EC50 (OR5K1 A2T/T15M/Y193C; cAMP, agonist): 578 µM
